Here are results for 2 compounds from ChEMBL document CHEMBL3526056, “Characterization of in vitro glucuronidation clearance of a range of drugs in human kidney microsomes: comparison with liver and intestinal glucuronidation and impact of albumin” (Drug Metab Dispos, 2012).

SMILES strings stand for the structures.

A short description of series [1]: Fraction unbound in human kidney microsomes at 5 uM after 30 to 60 mins by LC-MS/MS analysis in presence of 2% bovine serum albumin.
The test system of series [2] is Liver microsome. The series is described as follows: Fraction metabolized glucuronidation in human liver microsomes in presence of UDP-glucuronosyltransferase. The series is classed as ADME.
Series [3] can be described thus: Glucuronidation clearance in human liver microsomes. Type of series: ADME. (In general: Microsomes from liver hold many membrane-bound enzymes, among them those of drug oxidation.)
For series [4], the system named is Liver microsome. In words: Ratio of unbound intrinsic glucuronidation clearance in human liver microsomes in presence of 2% bovine serum albumin to unbound intrinsic glucuronidation clearance in human liver microsomes in absence of bovine serum albumin. The series is classed as ADME. In a few lines:
(§1)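 Ratios of mean scaled unbound CLint,UGT (per g tissue) between tissues, or between with and without BSA. Microsomal depletion assays at 1 μM, or 5 μM for propofol, in pH 7.1 phosphate at 37°C, read by LC-MS/MS. Kidney and liver n = 3, intestine n = 1, each in duplicate.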

The nature of series [5]: Fraction unbound in human liver microsomes at 5 uM after 30 to 60 mins by LC-MS/MS analysis.
Series [6] is described as follows: Ratio of unbound intrinsic glucuronidation clearance in human kidney microsomes in presence of 2% bovine serum albumin to unbound intrinsic glucuronidation clearance in human kidney microsomes in absence of bovine serum albumin. The series is classed as ADME, microsome. In a few lines: as §1
Series [7] is described as follows: Fraction unbound in human intestinal microsomes at 5 uM after 30 to 60 mins by LC-MS/MS analysis.
Series [8] can be described thus: Ratio of unbound intrinsic glucuronidation clearance in human intestinal microsomes in presence of 2% bovine serum albumin to unbound intrinsic glucuronidation clearance in human intestinal microsomes in absence of bovine serum albumin. The series is classed as ADME, Intestine, Microsome. In a few lines: as §1
The nature of series [9]: Fraction unbound in human kidney microsomes at 5 uM after 30 to 60 mins by LC-MS/MS analysis.
The nature of series [10]: Ratio of drug level blood to plasma in human. Type of series: ADME. The following applies: blood and plasma.
Series [11] can be described thus: Fraction unbound in human plasma.
Series [12] can be described thus: Glucuronidation clearance in human liver microsomes in presence of bovine serum albumin. The series is classed as ADME.
A short description of series [13]: Clearance in iv dosed human. The series is classed as ADME, organism-based. To be noted: in vivo.
Series [14] deals with Liver microsome. The series is described as follows: Fraction metabolized glucuronidation in human liver microsomes in presence of UDP-glucuronosyltransferase and bovine serum albumin. Type of series: ADME.
A short description of series [15]: Fraction unbound in human liver microsomes at 1 uM after 30 to 60 mins by LC-MS/MS analysis in presence of 1% bovine serum albumin. The following applies: liver microsomes. The series is classed as ADME.
A short description of series [16]: Unbound intrinsic glucuronidation clearance in human intestinal microsomes at 1 uM after 30 to 60 mins by LC-MS/MS analysis in presence of UDP-glucuronosyltransferase. The series is classed as ADME, Intestine, Microsome. An outline of the steps: (§2)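 Alamethicin-activated pooled microsomes (HLM 150 donors; HKM 8; HIM 18). Drug at 1 μM final, preincubated 5 min at 37°C in 0.1 M phosphate pH 7.1 with 3.45 mM MgCl2, 1.15 mM EDTA, 115 μM saccharic acid lactone. Started with […] cofactor (5 mM final), 30–60 min. Cofactor-free controls. Parent depletion by LC-MS/MS, single-exponential k. Corrected by HLM-dialysis fu,inc. Duplicates; n=3 (HIM n=1).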

Series [17] can be described thus: Unbound intrinsic glucuronidation clearance in human intestinal microsomes at 1 uM after 30 to 60 mins by LC-MS/MS analysis in presence of UDP-glucuronosyltransferase and 1% bovine serum albumin. Type of series: ADME, Intestine, Microsome.
The nature of series [18]: Unbound intrinsic glucuronidation clearance in human kidney microsomes at 1 uM after 30 to 60 mins by LC-MS/MS analysis in presence of UDP-glucuronosyltransferase. The series is classed as ADME, microsome. In a few lines: as §2
Series [19] addresses T1, UDP-glucuronosyltransferase 1A9 (Homo sapiens, UniProt O60656).
T1 sequence (O60656 whole entry): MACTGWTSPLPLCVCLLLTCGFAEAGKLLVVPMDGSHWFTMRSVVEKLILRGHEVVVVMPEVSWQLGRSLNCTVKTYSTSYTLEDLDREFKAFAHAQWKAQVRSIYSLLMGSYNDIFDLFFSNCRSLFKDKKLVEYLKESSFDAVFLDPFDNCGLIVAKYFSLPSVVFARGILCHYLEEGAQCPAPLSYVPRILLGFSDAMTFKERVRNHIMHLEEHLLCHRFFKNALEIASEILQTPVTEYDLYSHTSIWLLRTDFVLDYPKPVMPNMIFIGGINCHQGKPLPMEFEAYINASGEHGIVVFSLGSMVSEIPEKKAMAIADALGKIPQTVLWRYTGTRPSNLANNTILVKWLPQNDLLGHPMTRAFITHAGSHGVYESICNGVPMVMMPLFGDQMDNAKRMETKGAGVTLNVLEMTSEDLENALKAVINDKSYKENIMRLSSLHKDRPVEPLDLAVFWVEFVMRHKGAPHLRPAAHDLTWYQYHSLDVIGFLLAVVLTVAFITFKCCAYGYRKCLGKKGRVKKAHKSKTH
The series is described as follows: Drug metabolism in human liver microsomes assessed as UGT1A9-mediated unbound intrinsic glucuronidation clearance at 1 uM after 30 to 60 mins by LC-MS/MS analysis in presence of 1% bovine serum albumin. The series is classed as ADME.

For series [20], the target named is T1, UDP-glucuronosyltransferase 1A9. The series is described as follows: Drug metabolism in human kidney microsomes assessed as UGT1A9-mediated unbound intrinsic glucuronidation clearance at 1 uM after 30 to 60 mins by LC-MS/MS analysis in presence of 1% bovine serum albumin. The series is classed as ADME.
For series [21] the target is unchanged. In words: Ratio of UGT1A9-mediated unbound intrinsic glucuronidation clearance in human intestinal microsomes to UGT1A9-mediated unbound intrinsic glucuronidation clearance in human liver microsomes at 1 uM. The series is classed as ADME.
The target is the same in series [22]. The series is described as follows: Drug metabolism in human liver microsomes assessed as UGT1A9-mediated unbound intrinsic glucuronidation clearance at 1 uM after 30 to 60 mins by LC-MS/MS analysis. The series is classed as ADME.
Series [23] has the same target. The series is described as follows: Ratio of UGT1A9-mediated unbound intrinsic glucuronidation clearance in human kidney microsomes to UGT1A9-mediated unbound intrinsic glucuronidation clearance in human liver microsomes at 1 uM. The series is classed as ADME. An outline of the steps: (§3)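 Unbound intrinsic clearance measured by substrate depletion in kidney and liver microsomes (1 μM drug, 0.1 M phosphate pH 7.1, 5 mM cofactor, 37°C, LC-MS/MS), without or with 1% BSA. Values scaled per g tissue; ratio taken as mean scaled kidney over mean scaled liver value.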

Series [24] can be described thus: Fraction unbound in human liver microsomes at 1 uM after 30 to 60 mins by LC-MS/MS analysis. Type of series: ADME.
The subject of series [25] is Liver microsome. The series is described as follows: Unbound intrinsic glucuronidation clearance in human liver microsomes at 1 uM after 30 to 60 mins by LC-MS/MS analysis in presence of UDP-glucuronosyltransferase. The series is classed as ADME. An outline of the steps: as §2
Series [26] is described as follows: Ratio of unbound intrinsic glucuronidation clearance in human kidney microsomes in presence of 1% bovine serum albumin to unbound intrinsic glucuronidation clearance in human kidney microsomes in absence of bovine serum albumin. The series is classed as ADME, microsome. In a few lines:
(§4)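 Unbound intrinsic glucuronidation clearance measured by parent-drug depletion in intestinal or kidney microsomes, once with 1% BSA and once without, under otherwise matched conditions (1 μM drug, pH 7.1 phosphate, 5 mM cofactor, 37°C). Each value was corrected for fu,inc. The ratio is the mean clearance with BSA over the mean without.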

For series [27], the target named is T1, UDP-glucuronosyltransferase 1A9. In words: Drug metabolism in human intestinal microsomes assessed as UGT1A9-mediated unbound intrinsic glucuronidation clearance at 1 uM after 30 to 60 mins by LC-MS/MS analysis. Type of series: ADME, Intestine.
A short description of series [28]: Fraction unbound in human intestinal microsomes at 1 uM after 30 to 60 mins by LC-MS/MS analysis. The series is classed as ADME, Intestine, Microsome.
Series [29] has as its target T1, UDP-glucuronosyltransferase 1A9. In words: Drug metabolism in human kidney microsomes assessed as UGT1A9-mediated unbound intrinsic glucuronidation clearance at 1 uM after 30 to 60 mins by LC-MS/MS analysis. The series is classed as ADME.
A short description of series [30]: Drug metabolism in human intestinal microsomes assessed as UGT1A8/2B7-mediated unbound intrinsic glucuronidation clearance at 1 uM after 30 to 60 mins by LC-MS/MS analysis in presence of 2% bovine serum albumin. The series is classed as ADME, Intestine.
For series [31], the target named is T1, UDP-glucuronosyltransferase 1A9. In words: Ratio of UGT1A9-mediated unbound intrinsic glucuronidation clearance in human kidney microsomes to UGT1A9-mediated unbound intrinsic glucuronidation clearance in human liver microsomes at 1 uM in presence of 1% bovine serum albumin. Type of series: ADME. In a few lines: as §3
Series [32] is described as follows: Fraction unbound in human kidney microsomes at 1 uM after 30 to 60 mins by LC-MS/MS analysis. Type of series: ADME.
Series [33] addresses T1, UDP-glucuronosyltransferase 1A9. The series is described as follows: Ratio of UGT1A9-mediated unbound intrinsic glucuronidation clearance in human kidney microsomes to UGT1A9-mediated unbound intrinsic glucuronidation clearance in human intestinal microsomes at 1 uM in presence of 1% bovine serum albumin. Type of series: ADME.
Series [34] shares this target. The series is described as follows: Ratio of UGT1A9-mediated unbound intrinsic glucuronidation clearance in human kidney microsomes to UGT1A9-mediated unbound intrinsic glucuronidation clearance in human intestinal microsomes at 1 uM. Type of series: ADME.
Series [35] in a line: Unbound intrinsic glucuronidation clearance in human kidney microsomes at 1 uM after 30 to 60 mins by LC-MS/MS analysis in presence of UDP-glucuronosyltransferase and 1% bovine serum albumin. The series is classed as ADME, microsome.
Series [36] deals with Liver microsome. In words: Unbound intrinsic glucuronidation clearance in human liver microsomes at 1 uM after 30 to 60 mins by LC-MS/MS analysis in presence of UDP-glucuronosyltransferase and 1% bovine serum albumin. Type of series: ADME.
Series [37] in a line: Ratio of unbound intrinsic glucuronidation clearance in human intestinal microsomes in presence of 1% bovine serum albumin to unbound intrinsic glucuronidation clearance in human intestinal microsomes in absence of bovine serum albumin. Type of series: ADME, Intestine, Microsome. In a few lines:
as §4

Series [38] deals with T1, UDP-glucuronosyltransferase 1A9. In words: Ratio of UGT1A9-mediated unbound intrinsic glucuronidation clearance in human intestinal microsomes to UGT1A9-mediated unbound intrinsic glucuronidation clearance in human liver microsomes at 1 uM in presence of 1% bovine serum albumin. Type of series: ADME.
Series [39] can be described thus: Renal clearance in human. The series is classed as ADME, organism-based, Kidney. The following applies: in vivo.

Broadly, the fraction unbound is free concentration divided by total concentration. Broadly, the clearance is a measure of how efficiently the substance is removed, as volume per time. A higher clearance goes with a high capacity for elimination. For `CC(C)c1cccc(C(C)C)c1O` [PROPOFOL], the fraction unbound at 5 µM in series [1] amounted to 0.25; in series [5] it was 0.69; in series [7], 0.69; in [9], 0.69. For the same compound, the Drug metabolism in [2] worked out at 0.14; in series [14], 0.53. Further, the CLhep predicted in [3] is 3.88 mL/min/kg; in series [12] it was 14.7 mL/min/kg. Moreover, the Ratio in series [4], in [6] and in series [8] was 1.6 in each case. Besides, in series [10], the blood plasma ratio was 0.88. In addition, the fraction unbound in [11] came out at 0.015. In series [13], this compound yielded a clearance of 27.7 mL/min/kg.

For the compound `COc1c(C)c2c(c(O)c1C/C=C(\C)CCC(=O)O)C(=O)OC2` [MYCOPHENOLIC ACID], the fraction unbound at 1 µM in series [15] is 0.18; in series [24] it was 0.83; in series [28], 0.71; in series [32] it was 0.91. For the same compound, the CL free in series [16] is 11.8 µL/min/mg; in series [17], 57.8 µL/min/mg; in [18] it was 293 µL/min/mg; in [19], 9.32 mL/min/g; in series [20], 17.6 mL/min/g; in series [22] it was 3.13 mL/min/g. Also, the CL free in [25] is 78.2 µL/min/mg; in series [27] it was 0.244 mL/min/g; in series [29], 3.75 mL/min/g; in series [30], 0.292 mL/min/g; in [35], 1370 µL/min/mg; in [36], 233 µL/min/mg. For the same compound, the Drug metabolism in [2] and in series [14] was 0.95 in each case. For the same compound, the Ratio in [21] was 0.078; in [23], 1.2; in series [26], 4.9; in series [31] it was 1.89; in series [33], 14.8; in [34] it was 15.4. Besides, the values for the Ratio in series [37] and in series [38] were 4.7 and 0.128, respectively. For the same compound, the CLhep predicted in [3] and in [12] was 3.97 mL/min/kg in each case. Also, the blood plasma ratio in [10] came to 0.6. In series [11], the unbound share (fraction unbound) stood at 0.01. Also, the CL renal in [39] was 0.01 mL/min/kg. In series [13], the clearance is 2.49 mL/min/kg.
